SIAE primary = blocks human sialic acid acetylesterase; inhibition, % at 9.66 µM; AID 1053197; SIAE FP-Rh probe binding, fluorescence polarization; 370,000 tested, 0.69% active;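 active = inhibition above a cutoff: mean of compounds within the control limits plus 3 SD of those, cut at about 17% in these data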
ABHD4 inh = inhibits mouse alpha/beta hydrolase domain 4 | Q8VD66 | purified mABHD4, FP-Rh probe fluorescence polarization | inhibition, % at 8.92 µM | 370,000 tested, 0.54% active | AID 720543;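 active = inhibition exceeding the mean over every tested compound plus 3 SD, cut at about 30% in these data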
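Test system: mABHD4 protein; Read-out basis: % inhibition; Incubation: 45 min + 60 min at 25 °C; Repeats: single replicate; Technique: fluorescence polarization with parallel and perpendicular emission, 525/598 nm; Compound: 8.92 µM, single dose; Benchmarks: full inhibition S159A mutant plus DMSO, zero as sample-well median.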
TCR-CD3 inh = inhibitors of human TCR-CD3 interaction; TAMRA-labeled TCR probe fluorescence, biochemical; inhibition, % at 9.4 µM; 360,000 tested, 0.37% active; AID 651800; in the data active = inhibition above about 19%;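 also: recombinant mutant TCR 2C K166C tagged with TAMRA read by polarization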
PRMT1 FP inh = PRMT1 (human) inhibition, primary screen; 370,000 tested, 1.3% active; recombinant PRMT1, activity-based probe fluorescence polarization; Q99873; inhibition, % at 2.79 µM;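 active = inhibition above about 21% made by adding two undisclosed values, limit read from the data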
HTRA1 inh = HTRA1 (human) protease inhibition. Q92743. recombinant HTRA1, FP-rhodamine activity-based probe, fluorescence polarization. inhibition, % at 5.96 µM. 340,000 tested, 0.5% active; in the data active = inhibition above about 36%
Target sequence (Q92743 whole entry, looked up): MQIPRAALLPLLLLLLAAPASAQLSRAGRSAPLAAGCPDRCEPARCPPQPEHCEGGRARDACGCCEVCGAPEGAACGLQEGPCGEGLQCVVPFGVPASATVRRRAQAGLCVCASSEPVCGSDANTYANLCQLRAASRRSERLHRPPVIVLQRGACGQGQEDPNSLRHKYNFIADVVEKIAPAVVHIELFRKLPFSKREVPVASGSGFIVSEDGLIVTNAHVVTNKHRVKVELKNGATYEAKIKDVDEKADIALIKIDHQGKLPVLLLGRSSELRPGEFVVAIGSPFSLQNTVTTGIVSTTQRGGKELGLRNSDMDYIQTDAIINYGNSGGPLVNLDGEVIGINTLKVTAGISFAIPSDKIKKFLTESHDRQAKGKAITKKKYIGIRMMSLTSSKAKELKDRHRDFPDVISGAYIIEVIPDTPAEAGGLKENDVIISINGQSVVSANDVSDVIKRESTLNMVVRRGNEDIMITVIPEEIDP
SIAE confirm = human SIAE inhibition, confirmation; shares compounds with SIAE primary; SIAE FP-Rh activity-based probe, fluorescence polarization; inhibition, % at 9.66 µM; 2,300 tested, 13% active;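 active = mean inhibition of the replicates above the hit cutoff set in the primary screen, cut at about 17% in these data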;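 also: inhibitors lower polarization as more probe stays unbound to SIAE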
Each line names hits and unclear results; the compound was inactive in the other large screens (follow-up assays come after a bar, where shown); ! = not confirmed by another sample. Compounds with a hit are over-represented: about 2.7% of the library has one in this group of screens.

O=C(CN(Cc1ccc(F)cc1)C(=O)CCC(=O)Nc1ccccn1)NCCc1ccccc1	SIAE primary 20.8 | SIAE confirm inactive
Cc1ccc(SCc2cn3cc(Cl)ccc3n2)cc1	none
O=C(Nc1ccccc1F)c1csc([C@@H]2C[C@H](O)[C@@H](CO)O2)n1	none (no result: HTRA1 inh)
O=Nc1c(O)[nH]c2ccc(Cl)cc12	SIAE primary 28 | SIAE confirm 25
COc1ccc(N2CCN(c3ncnc4scc(-c5ccc(F)cc5)c34)CC2)cc1	none
O=C(c1ccc([N+](=O)[O-])cc1)N1CCSC1c1ccccc1 (stereo not given)	none
COc1ccc(Nc2ncnc3sc(-c4ccccc4)cc23)cc1OC	SIAE primary 23 | SIAE confirm inactive
COc1ccc(C(=O)C(=O)N2CCN(C(=O)c3ccccc3C(F)(F)F)CC2)cc1OC	SIAE primary 22 (no result: HTRA1 inh) | SIAE confirm inactive
Clc1ccc(-n2cc(-c3ccc(Br)cc3)[n+]3c2CCCCC3)cc1	none
CCN1CCN(c2nc3c(c(=O)[nH]c(=O)n3C)n2CCSc2nc3ccccc3s2)CC1	none
Cc1ccc(C2(C)NC(=O)N(CC(=O)Nc3ccc(N4CCOCC4)cc3N3CCOCC3)C2=O)cc1 (stereo not given)	SIAE primary 19 | SIAE confirm inactive
O=C(CN1CCN(c2ccc(O)cc2)CC1)Nc1cc(S(=O)(=O)N2CCCC2)ccc1Cl	none
CC1=NN(c2cccc([N+](=O)[O-])c2)C(=O)C1	SIAE primary 17 | SIAE confirm inactive
Cc1cc(C)n(CCNC(=O)c2ccc3c(c2)OCO3)n1	none
CCCNC(=O)Cn1nc(C)n2c(cc3cc(F)ccc32)c1=O	none
Cc1ccc(NC(=O)Cn2nnc(C(=O)NCc3ccc(Cl)cc3)c2N)cc1F	none
COC(=O)CSc1nnc(C)c(=O)[nH]1	none
COc1cc(-c2nc3ccccn3c2/N=C/c2cc(OC)c(OC)c(OC)c2)ccc1O	SIAE primary 28.2 | SIAE confirm inactive
COc1cc(/C=N/NC(=S)NC2CC3CC2C2C=CCC32)ccc1O (stereo not given)	SIAE primary 23 | SIAE confirm inactive
Cc1ccc(-n2ncc3c2CC(C)(C)CC3NC(=O)CCc2ccncc2)cc1 (stereo not given)	none
CC(=O)NC(CC(=O)N(C)Cc1cccc(Cl)c1Cl)c1ccccc1 (stereo not given)	none
CN(C)C(=S)Nc1ccc([N+](=O)[O-])cc1	none
COCCNc1nc(NCc2ccc(NC(C)=O)cc2)c2sc(-c3ccccc3)cc2n1	SIAE primary 27 (no result: HTRA1 inh) | SIAE confirm 18
CC(=O)N1CCN(C2c3cccc4cccc(c34)C2NS(=O)(=O)c2ccccc2)CC1 (stereo not given)	SIAE primary 24 | SIAE confirm inactive
COCCNC(=O)C(c1ccc(O)cc1)N(Cc1ccccc1)C(=O)CCC(=O)Nc1ccccn1 (stereo not given)	SIAE primary 20.4 | SIAE confirm inactive
CN(C)c1ccc(C(CNC(=O)c2ccc(C#N)cc2)c2c[nH]c3ccccc23)cc1 (stereo not given)	SIAE primary 23.8 | SIAE confirm inactive
COc1ccc(-c2csc(CCN3N=C(C)CC3=O)n2)cc1	SIAE primary 38 | SIAE confirm inactive
COc1ccc(N2CCC(CNC(=S)Nc3c(C)cc(C)cc3C)C2)cc1 (stereo not given)	SIAE primary 18 | SIAE confirm inactive
CCOc1cc(N2CCOCC2)c(OCC)cc1NC(=O)CN1C(=O)NC2(CCCCC2C)C1=O (stereo not given)	none
CN[C@@H](CO)C(=O)NC[C@H]1O[C@@H](n2cnc3c(=O)[nH]c(N)nc32)[C@H](O)[C@@H]1O	none (no result: HTRA1 inh)
CN(C)/C=N/C(=S)Nc1cc(Cl)cc(Cl)c1	SIAE primary 17.3 | SIAE confirm inactive
O=C(CNS(=O)(=O)c1cccc(Br)c1)NCCCc1ccccc1	SIAE primary 20 | SIAE confirm inactive
Cc1cc(C)cc(-n2c3ccc(NC(=O)Cc4cccc5ccccc45)cc3c(=O)n2C)c1	none (no result: HTRA1 inh)
Cc1ccc(C2(SCC(N)C(=O)O)c3ccccc3-c3ccccc32)cc1 (stereo not given)	none
COc1cc(/C=N/NC(=O)CCn2c3ccccc3c3ccccc32)ccc1O	SIAE primary 18 | SIAE confirm inactive
CCOC(=O)CC[C@H]1CC[C@]2(CCCN(C(=O)c3cccnc3)C2)O1	SIAE primary 30 (no result: TCR-CD3 inh, HTRA1 inh) | SIAE confirm inactive
S=c1[nH]nc(-c2cc(-c3ccccc3)n[nH]2)n1/N=C/c1ccccc1	none
COCCCNC(=O)/C(C#N)=C/c1ccc(F)cc1	SIAE primary 33 | SIAE confirm inactive
CCN(CC(=O)Nc1ccc(NC(C)=O)cc1)C(=O)C1(c2ccc(Cl)cc2)CCC1	none
NC(=S)N/N=C1\CCOc2ccc(Cl)cc21	SIAE primary 18.5 | SIAE confirm inactive
O=C(CCCc1ccccc1)NCc1ccc(F)cc1	none
CCc1ccc(CNC(=O)CCC(=O)N2Cc3cccc(OC)c3Oc3ncccc32)cc1	none
CCOC(=O)N/N=C/c1cn(Cc2ccc(Cl)cc2)c2ccccc12	SIAE primary 18 | SIAE confirm inactive
CCOC(=O)C(N)CSC1CC(=O)N(c2ccc(C(=O)OC)cc2)C1=O (stereo not given)	none
COc1ccc(C(=O)NNC(=O)c2ccncc2)cc1[N+](=O)[O-]	none
S=C(NCc1ccc2[nH]c3c(c2c1)CCCC3)Nc1ccccc1	SIAE primary 23 | SIAE confirm inactive
COc1ccc(C2CC(=O)N3CN(Cc4ccco4)CSC3=C2C#N)cc1 (stereo not given)	none
COc1ccc(-c2oc3ccccc3c2C(=O)Oc2ccccc2)cc1	none
COc1cccc2cc(C(=O)N3CC(C)OC(C)C3)c(=O)oc12 (stereo not given)	none
O=C(NCc1ccc(F)cc1)C1CCCN1C(=O)Nc1ccc(Cl)cc1 (stereo not given)	SIAE primary 17 | SIAE confirm inactive
O=C(N/N=C/c1ccoc1)c1cc(Br)ccc1O	SIAE primary 19 | SIAE confirm inactive
Cc1ccc(N(Cc2ccc(C(=O)NCC3CCCO3)cc2)S(C)(=O)=O)cc1C (stereo not given)	SIAE primary 19.7 | SIAE confirm inactive
Cc1ccccc1N=C1Nc2ccccc2N[C@]12C[C@H]1CCC(=O)N3CC[C@@H](C2)[C@@H]13	SIAE primary 18 | SIAE confirm inactive
Cc1ccc(-c2nc(Nc3ccc(N4CCOCC4)cc3)c3ccccc3n2)cc1	SIAE primary 21 (no result: HTRA1 inh) | SIAE confirm inactive
COc1ccc2nc(C)cc(N/N=C/c3cccc(OC)c3O)c2c1	SIAE primary 24 | SIAE confirm 18
Clc1ccc(Nc2nc(C3CC3)cs2)cc1	SIAE primary 20 | SIAE confirm inactive
Cc1cc(C)cc(N/C(N)=N/c2nc(C)cc(C)n2)c1	SIAE primary 23 | SIAE confirm inactive
O=C(NC1CCCCC1)NC1CCN(C(=S)NCc2ccco2)CC1	none
Cc1ccccc1P(=O)(CO)c1ccccc1C	SIAE primary 178 | SIAE confirm inactive

Assay outcomes as filed in PubChem BioAssay.
